Experimental data: ChEMBL document CHEMBL4330056, “Synthesis and Cytotoxic and Antiviral Profiling of Pyrrolo- and Furo-Fused 7-Deazapurine Ribonucleosides” (J Med Chem, 2018)
Activity calls are given as the source filed them. The calls are words filed in the database; no cut-off is given here.

Experiments:
Human orthopneumovirus = experiment: Antiviral activity against Human respiratory syncytial virus A2 infected in Hep2 cells assessed as reduction in virus-induced cytopathic effect incubated for 4 days by CellTiter-Glo viability reagent based assay; type: functional, organism-based
A549 = experiment: Antiproliferative activity against human A549 cells after 3 days by MTS assay; type: functional, cell-based; conditions: A549, 72 h
Hepatitis C virus [1] = experiment: Antiviral activity against Hepatitis C virus genotype 1b infected in human Huh-luc replicon cells after 3 days by luciferase assay; type: functional, organism-based, Hepacivirus hominis; conditions: subtype 1b, 72 h
HepG2 = experiment: Antiproliferative activity against human HepG2 cells after 72 hrs by XTT assay; type: functional, cell-based; conditions: HepG2, 72 h
Coxsackievirus B3 = experiment: Antiviral activity against Human coxsackie B3 Nancy infected in human HeLa cells assessed as inhibited virus-induced cytopathic effect incubated for 2 days by XTT assay; type: functional, organism-based
Adenosine kinase [2] = target: T1, Adenosine kinase (Homo sapiens, UniProt P55263); experiment: Substrate activity at recombinant human ADK assessed as compound phosphorylation at 50 uM after 20 mins in presence of [3H]-adenosine by UPLC; type: ADME
HL-60 = experiment: Antiproliferative activity against human HL60 cells after 72 hrs by XTT assay; type: functional, cell-based; conditions: HL-60, 72 h
[3] = Cytotoxicity against human Hep2 cells assessed as reduction in cell viability after 3 days by CellTiter-Glo assay; type: cell-based; conditions: HEp-2 cells
[4] = Antiproliferative activity against human K562-TAX cells after 3 days by MTS assay; type: functional, cell-based; conditions: 72 h
Human alphaherpesvirus 1 = experiment: Antiviral activity against human herpesvirus 1 HF infected in African green monkey Vero cells assessed as inhibited virus-induced cytopathic effect incubated for 3 days by XTT assay; type: functional, organism-based
dengue virus type 2 = experiment: Antiviral activity against Dengue virus 2 Thailand/16681/84 infected in African green monkey Vero cells assessed as inhibition of virus replication incubated for 3 days by fluorescence microscopy; type: functional, organism-based
HCT-116 [5] = experiment: Antiproliferative activity against p53 gene knocked out human HCT116 cells after 3 days by MTS assay; type: functional, cell-based; conditions: HCT-116, 72 h
CCRF-CEM = experiment: Antiproliferative activity against human CCRF-CEM cells after 3 days by MTS assay; type: functional, cell-based; conditions: 72 h
[6] = Antiproliferative activity against human CEM-DNR-bulk cells after 3 days by MTS assay; conditions: 72 h
Influenza A virus = experiment: Antiviral activity against Influenza A virus (A/Mexico/4108/2009(H1N1)) infected in MDCK cells assessed as inhibited virus-induced cytopathic effect incubated for 2 days by XTT assay; type: functional, organism-based
MRC5 = experiment: Antiproliferative activity against human MRC5 cells after 3 days by MTS assay; conditions: MRC5, 72 h
K562 = experiment: Antiproliferative activity against human K562 cells after 3 days by MTS assay; type: functional, cell-based; conditions: K562, 72 h
Adenosine kinase [7] = target: T1, Adenosine kinase; experiment: Inhibition of recombinant human ADK using [3H]-adenosine as substrate after 20 mins by TLC scanner-based analysis relative to control
Method in brief: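 ADK inhibition: 50 μM adenosine substrate with 10 μM test compound and 97 ng enzyme, 20 min at 37 °C.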

HCT-116 [8] = experiment: Antiproliferative activity against human HCT116 cells after 3 days by MTS assay; type: functional, cell-based; conditions: HCT-116, 72 h
HeLa S3 = experiment: Antiproliferative activity against human HeLaS3 cells after 72 hrs by XTT assay; type: functional, cell-based; conditions: HeLa S3, 72 h
U2OS = experiment: Antiproliferative activity against human U2OS cells after 3 days by MTS assay; type: functional, cell-based; conditions: 72 h
Hepatitis C virus [9] = experiment: Antiviral activity against Hepatitis C virus genotype 2a infected in human Huh-luc replicon cells after 3 days by luciferase assay; type: functional, organism-based, Hepacivirus hominis; conditions: subtype 2a, 72 h
BJ = experiment: Antiproliferative activity against human BJ cells after 3 days by MTS assay; conditions: 72 h

T1 sequence (P55263 whole entry): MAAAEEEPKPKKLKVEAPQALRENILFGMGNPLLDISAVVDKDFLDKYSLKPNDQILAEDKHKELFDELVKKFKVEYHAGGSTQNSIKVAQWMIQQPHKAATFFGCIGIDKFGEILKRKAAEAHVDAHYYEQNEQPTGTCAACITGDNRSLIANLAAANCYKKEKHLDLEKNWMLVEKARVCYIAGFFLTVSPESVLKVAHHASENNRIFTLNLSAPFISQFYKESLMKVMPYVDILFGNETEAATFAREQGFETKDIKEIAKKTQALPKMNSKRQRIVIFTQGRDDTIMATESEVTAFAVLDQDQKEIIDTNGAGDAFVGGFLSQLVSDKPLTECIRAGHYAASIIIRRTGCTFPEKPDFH

SMILES	Activity (Human orthopneumovirus)	IC50 (A549) [µM]	EC50 (Hepatitis C virus [1]) [µM]	IC50 (HepG2) [µM]	Activity (Coxsackievirus B3)	Activity (Adenosine kinase [2]) [%]	IC50 (HL-60) [µM]	CC50 at 72 h [3] [µM]	IC50 [4] [µM]	Activity (Human alphaherpesvirus 1)	Activity (dengue virus type 2)	IC50 (HCT-116 [5]) [µM]	IC50 (CCRF-CEM) [µM]	IC50 [6] [µM]	Activity (Influenza A virus)	IC50 (MRC5) [µM]	IC50 (K562) [µM]	IC50 (Adenosine kinase [7]) [µM]	IC50 (HCT-116 [8]) [µM]	IC50 (HeLa S3) [µM]	other results
CSc1ncnc2c1c1ccn(C)c1n2[C@@H]1O[C@H](CO)[C@@H](O)[C@H]1O	inactive	> 50	5.98	> 50	inactive	0	> 50	36.8 to 44	30	inactive	inactive	> 50	25.5	28.2	inactive	> 50	18	> 10	35.9	> 50	IC50 (U2OS): 27.4 µM; EC50 (Hepatitis C virus [9]): 17 µM; IC50 (BJ): > 50 µM
Cn1ccc2c3c(-c4ccoc4)ncnc3n([C@@H]3O[C@H](CO)[C@@H](O)[C@H]3O)c21	inactive	> 50	16.5	> 50	inactive	0	> 50	> 44.4	> 50	inactive	inactive	> 50	> 50	> 50	inactive	> 50	> 50	> 10	> 50	> 50	IC50 (U2OS): > 50 µM; EC50 (Hepatitis C virus [9]): > 44.4 µM; IC50 (BJ): > 50 µM
COc1ncnc2c1c1ccn(C)c1n2[C@@H]1O[C@H](CO)[C@@H](O)[C@H]1O	inactive	> 50	> 44.4	> 50	inactive	0	> 50	> 44.4	> 50	inactive	inactive	> 50	> 50	> 50	inactive	> 50	> 50	> 10	> 50	> 50	IC50 (U2OS): > 50 µM; EC50 (Hepatitis C virus [9]): > 44.4 µM; IC50 (BJ): > 50 µM
Cn1ccc2c3c(N)ncnc3n([C@@H]3O[C@H](CO)[C@@H](O)[C@H]3O)c21	inactive	> 50	27.3	> 50	inactive	0	> 50	34.6 to 44.4	> 50	inactive	inactive	> 50	> 50	> 50	inactive	> 50	> 50	> 10	> 50	> 50	IC50 (U2OS): > 50 µM; EC50 (Hepatitis C virus [9]): 33.9 µM; IC50 (BJ): > 50 µM
Cn1ccc2c1c1c(-c3ccoc3)ncnc1n2[C@@H]1O[C@H](CO)[C@@H](O)[C@H]1O	inactive	> 50	20.2	> 50	inactive	9	> 50	> 44.4	> 50	inactive	inactive	9	> 50	> 50	inactive	> 50	0.94	> 10	8.16	> 50	IC50 (U2OS): 2.41 µM; EC50 (Hepatitis C virus [9]): 3.45 µM; IC50 (BJ): > 50 µM
